The values that follow come from ChEMBL document CHEMBL3616416, “Imidazolidine-4-one derivatives in the search for novel chemosensitizers of Staphylococcus aureus MRSA: synthesis, biological evaluation and molecular modeling studies” (Eur J Med Chem, 2015).

In brackets after ≈: the same amount, converted by molar mass. Activity calls are given as the source filed them.

In data set [1] the test system is Staphylococcus aureus. The data set is described as follows: Potentiation of […] antibacterial activity against Staphylococcus aureus ATCC 25923 assessed as reduction in ampicillin and sulbactam MIC MIC incubated for 20 hrs by serial dilution broth microplate method. The format is functional, organism-based.
Data set [2] has as its system Staphylococcus aureus. The data set is described as follows: Antimicrobial activity against methicillin-resistant Staphylococcus aureus HEMSA incubated for 20 hrs by serial dilution broth microplate method. It is filed as functional. Summed up:
(§1)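 Broth microdilution MIC per CLSI in Mueller-Hinton broth against clinical isolate MRSA HEMSA 5. Bacterial suspension adjusted to OD 0.5, diluted 1:100 and added to serial two-fold dilutions of test agent. Ampicillin/sulbactam used at 2:1 ratio. Growth read after 20 h at 37 °C.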

Data set [3] deals with T1, Methicillin resistance mecR1 protein (Staphylococcus aureus) (UniProt P0A0B1).
T1 sequence (whole entry): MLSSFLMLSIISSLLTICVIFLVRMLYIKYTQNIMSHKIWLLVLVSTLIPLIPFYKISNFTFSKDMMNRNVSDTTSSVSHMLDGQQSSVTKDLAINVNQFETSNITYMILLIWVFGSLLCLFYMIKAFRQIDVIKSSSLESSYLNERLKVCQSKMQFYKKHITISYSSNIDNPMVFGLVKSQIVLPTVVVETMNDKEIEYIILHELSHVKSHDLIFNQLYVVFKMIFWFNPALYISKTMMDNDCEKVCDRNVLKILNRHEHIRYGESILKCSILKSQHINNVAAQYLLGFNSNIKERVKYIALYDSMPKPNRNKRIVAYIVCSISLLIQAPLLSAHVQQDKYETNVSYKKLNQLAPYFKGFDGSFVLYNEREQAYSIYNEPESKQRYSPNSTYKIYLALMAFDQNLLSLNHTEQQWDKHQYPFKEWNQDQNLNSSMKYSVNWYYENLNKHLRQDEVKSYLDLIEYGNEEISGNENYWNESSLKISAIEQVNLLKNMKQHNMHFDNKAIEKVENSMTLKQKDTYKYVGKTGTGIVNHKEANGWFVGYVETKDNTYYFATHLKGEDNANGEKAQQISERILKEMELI
The data set is described as follows: Inhibition of MecR1 in methicillin-resistant Staphylococcus aureus HEMSA assessed as reduction in ampicillin and sulbactam MIC at 0.0078 mM incubated for 20 hrs by serial dilution broth microplate method. A digest of the protocol: (§2)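 Chemosensitization in MRSA HEMSA 5 measured by CLSI broth microdilution in Mueller-Hinton broth. Serial two-fold dilutions of antibiotic (oxacillin, cloxacillin, ampicillin/sulbactam 2:1, ciprofloxacin or neomycin) combined with compound at fixed concentration not exceeding ¼ of its own MIC. Inoculum OD 0.5 diluted 1:100. Read after 20 h at 37 °C. Result given as fold reduction of antibiotic MIC.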

Data set [4] deals with Staphylococcus aureus. The data set is described as follows: Resistance index, ratio of MIC for methicillin-resistant Staphylococcus aureus HEMSA to MIC for Staphylococcus aureus ATCC 25923. The format is functional.
For data set [5], the system named is Staphylococcus aureus. The data set is described as follows: Antimicrobial activity against Staphylococcus aureus ATCC 25923 incubated for 20 hrs by serial dilution broth microplate method. It is filed as functional. Conditions: ATCC 25923, 20 h. A digest of the protocol: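 Broth dilution per CLSI in Mueller-Hinton broth, serial two-fold dilutions; compounds alone against reference strain, inoculum from suspension at OD 0.5 diluted 1:100; read after 20 h at 37 °C. MIC taken as lowest concentration inhibiting growth.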

Data set [6] addresses T1, Methicillin resistance mecR1 protein (Staphylococcus aureus). The data set is described as follows: Inhibition of MecR1 in methicillin-resistant Staphylococcus aureus HEMSA assessed as reduction in oxacillin A MIC at 0.0078 mM incubated for 20 hrs by serial dilution broth microplate method. Summed up: as §2
The target is the same in data set [7]. The data set is described as follows: Inhibition of MecR1 in methicillin-resistant Staphylococcus aureus HEMSA assessed as reduction in neomycin MIC at 0.0078 mM incubated for 20 hrs by serial dilution broth microplate method. A digest of the protocol:
as §2

Data set [8] relates to Staphylococcus aureus. The data set is described as follows: Potentiation of […] antibacterial activity against Staphylococcus aureus ATCC 25923 assessed as reduction in cloxacillin MIC incubated for 20 hrs by serial dilution broth microplate method. The format is functional, organism-based.
For data set [9], the target named is T1, Methicillin resistance mecR1 protein (Staphylococcus aureus). Nature of the data set: Inhibition of MecR1 in methicillin-resistant Staphylococcus aureus HEMSA assessed as reduction in cloxacillin MIC at 0.0078 mM incubated for 20 hrs by serial dilution broth microplate method. Summed up: as §2
Data set [10] concerns Staphylococcus aureus. Nature of the data set: Potentiation of neomycin-induced antibacterial activity against Staphylococcus aureus ATCC 25923 assessed as reduction in […] MIC incubated for 20 hrs by serial dilution broth microplate method. The format is functional, organism-based.
In data set [11] the target is T1, Methicillin resistance mecR1 protein (Staphylococcus aureus). Nature of the data set: Inhibition of MecR1 in methicillin-resistant Staphylococcus aureus HEMSA assessed as reduction in ciprofloxacin MIC at 0.0078 mM incubated for 20 hrs by serial dilution broth microplate method. Summed up:
as §2

Data set [12] relates to Staphylococcus aureus. Nature of the data set: Potentiation of ciprofloxacin -induced antibacterial activity against Staphylococcus aureus ATCC 25923 assessed as reduction in […] MIC incubated for 20 hrs by serial dilution broth microplate method. The format is functional, organism-based.
Data set [13] concerns Staphylococcus aureus. Nature of the data set: Potentiation of oxacillin-induced antibacterial activity against Staphylococcus aureus ATCC 25923 assessed as reduction in oxacillin MIC at 0.0039 mM incubated for 20 hrs by serial dilution broth microplate method. The format is functional.
Data set [14] has as its target T1, Methicillin resistance mecR1 protein (Staphylococcus aureus). The data set is described as follows: Inhibition of MecR1 in methicillin-resistant Staphylococcus aureus HEMSA assessed as reduction in ampicillin and sulbactam MIC at 0.125 mM incubated for 20 hrs by serial dilution broth microplate method. A digest of the protocol:
as §2

Data set [15] has the same target. Nature of the data set: Inhibition of MecR1 in methicillin-resistant Staphylococcus aureus HEMSA assessed as reduction in cloxacillin MIC at 0.125 mM incubated for 20 hrs by serial dilution broth microplate method. A digest of the protocol:
as §2

Data set [16] has as its system Staphylococcus aureus. The data set is described as follows: Potentiation of oxacillin-induced antibacterial activity against Staphylococcus aureus ATCC 25923 assessed as reduction in oxacillin MIC at 0.125 mM incubated for 20 hrs by serial dilution broth microplate method. The format is functional.
The target of data set [17] is T1, Methicillin resistance mecR1 protein (Staphylococcus aureus). Nature of the data set: Inhibition of MecR1 in methicillin-resistant Staphylococcus aureus HEMSA assessed as reduction in ciprofloxacin MIC at 0.125 mM incubated for 20 hrs by serial dilution broth microplate method. A digest of the protocol:
as §2

Data set [18] has the same target. The data set is described as follows: Inhibition of MecR1 in methicillin-resistant Staphylococcus aureus HEMSA assessed as reduction in neomycin MIC at 0.125 mM incubated for 20 hrs by serial dilution broth microplate method.
Data set [19] shares this target. The data set is described as follows: Inhibition of MecR1 in methicillin-resistant Staphylococcus aureus HEMSA assessed as reduction in oxacillin A MIC at 0.125 mM incubated for 20 hrs by serial dilution broth microplate method. Summed up:
as §2

A short description of data set [20]: Toxicity against HEK293 cells assessed as cell viability at 0.125 mM incubated for 48 hrs by EZ4U colorimetric assay. It is filed as cell-based. Conditions: human, read-out: Activity. A digest of the protocol: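 HEK-293 cells in DMEM with 10% FBS, penicillin/streptomycin, 37 °C, 5% CO2; seeded 1.5×10^4 cells/well, 24 h to 60% confluence; compound 0.01–250 µM for 48 h; EZ4U tetrazolium reagent 5 h, absorbance at 492 nm; doxorubicin positive control (0.005–100 µM); four repetitions.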

The test system of data set [21] is Staphylococcus aureus. The data set is described as follows: Potentiation of oxacillin-induced antibacterial activity against Staphylococcus aureus ATCC 25923 assessed as reduction in oxacillin MIC at 0.0625 mM incubated for 20 hrs by serial dilution broth microplate method. The format is functional.
Data set [22] deals with T1, Methicillin resistance mecR1 protein (Staphylococcus aureus). The data set is described as follows: Inhibition of MecR1 in methicillin-resistant Staphylococcus aureus HEMSA assessed as reduction in neomycin MIC at 0.125 mM incubated for 20 hrs by serial dilution broth microplate method. Summed up:
as §2

The test system of data set [23] is Staphylococcus aureus. The data set is described as follows: Antimicrobial activity against methicillin-resistant Staphylococcus aureus HEMSA incubated for 20 hrs in presence of sulbactam by serial dilution broth microplate method. It is filed as functional. Summed up:
as §1

The subject of data set [24] is Staphylococcus aureus. Nature of the data set: Antimicrobial activity against Staphylococcus aureus ATCC 25923 incubated for 20 hrs in presence of sulbactam by serial dilution broth microplate method. It is filed as functional. Conditions: ATCC 25923, 20 h.

As a reminder, the MIC is the smallest concentration in the dilution series that meets the test's criterion for growth inhibition. In the case of `O=C1NC(N2CCNCC2)=N/C1=C\c1ccc2c(c1)Cc1ccccc1-2`, the result in the data set with Staphylococcus aureus [1], with Staphylococcus aureus [8], in the data set on Staphylococcus aureus [10] and with Staphylococcus aureus [12] was inactive. Besides, the minimum inhibitory concentration (MIC) against Staphylococcus aureus [2] was found to be 31.3 µM (≈ 10.8 µg/mL); with Staphylococcus aureus [5], 15.6 µM (≈ 5.37 µg/mL). For the same compound, the inhibition entry in data set [3], in data set [6], in data set [7] and in data set [11] was “inactive” each time. The Ratio in the data set with Staphylococcus aureus [4] amounted to 2. The fold change (FC) is 8 in [9] and 2 in the data set with Staphylococcus aureus [13].
`O=C1NC(N2CCNCC2)=N/C1=C\c1c2ccccc2cc2ccccc12`: the inhibition result in [14], in data set [17] and in [18] was “inactive” in each case. Further, the result in the data set with Staphylococcus aureus [1], in the data set on Staphylococcus aureus [8], in the data set on Staphylococcus aureus [10] and with Staphylococcus aureus [12] was inactive. Further, the MIC in the data set on Staphylococcus aureus [2] and with Staphylococcus aureus [5] was 500 µM (≈ 178 µg/mL) throughout. Further, the Ratio in the data set on Staphylococcus aureus [4] came to 1. The values for the fold change (FC) (in data set [15]; in the data set with Staphylococcus aureus [16]; in [19]) were 8, 2 and 64, respectively. Moreover, the viability at 48 h, 125 µM in data set [20] came out at 91%.
Regarding `O=C1NC(N2CCNCC2)=N/C1=C\c1ccc2ccccc2c1`, the fold change (FC) was 4 in data set [14]; 2 in the data set with Staphylococcus aureus [21]; 256 in data set [15]; 4 in [17]; 128 in [19]. Further, the result with Staphylococcus aureus [1], in the data set with Staphylococcus aureus [8], in the data set on Staphylococcus aureus [10] and in the data set with Staphylococcus aureus [12] was inactive. Further, the MIC against Staphylococcus aureus [2] came to 500 µM (≈ 153 µg/mL); against Staphylococcus aureus [5], 250 µM (≈ 76.6 µg/mL). The Ratio in the data set on Staphylococcus aureus [4] is 2. For the same compound, the inhibition entry in data set [22] was “inactive”.
With `CC1(C)S[C@@H]2[C@H](NC(=O)[C@H](N)c3ccccc3)C(=O)N2[C@H]1C(=O)O` [AMPICILLIN], the Ratio in the data set on Staphylococcus aureus [4] amounted to 370. Also, the figures for the MIC with Staphylococcus aureus [23] and in the data set with Staphylococcus aureus [24] were 200 µM and 0.54 µM, respectively.
